Tests used:
[1] = Clearance in rat microsomes assessed per mg of protein at 0.5 uM; type: ADME, Liver, Microsome; details: for microsomal CLint at 0.5 µM: liver microsomes
[2] = target: Phosphatidylinositol 4,5-bisphosphate 3-kinase catalytic subunit gamma isoform (Homo sapiens, UniProt P48736); test: Inhibition of PI3K gamma
[3] = target: T1, Phosphatidylinositol 4,5-bisphosphate 3-kinase catalytic subunit delta isoform (Homo sapiens, UniProt O00329); test: Inhibition of PI3K delta
T1 sequence (O00329 whole entry): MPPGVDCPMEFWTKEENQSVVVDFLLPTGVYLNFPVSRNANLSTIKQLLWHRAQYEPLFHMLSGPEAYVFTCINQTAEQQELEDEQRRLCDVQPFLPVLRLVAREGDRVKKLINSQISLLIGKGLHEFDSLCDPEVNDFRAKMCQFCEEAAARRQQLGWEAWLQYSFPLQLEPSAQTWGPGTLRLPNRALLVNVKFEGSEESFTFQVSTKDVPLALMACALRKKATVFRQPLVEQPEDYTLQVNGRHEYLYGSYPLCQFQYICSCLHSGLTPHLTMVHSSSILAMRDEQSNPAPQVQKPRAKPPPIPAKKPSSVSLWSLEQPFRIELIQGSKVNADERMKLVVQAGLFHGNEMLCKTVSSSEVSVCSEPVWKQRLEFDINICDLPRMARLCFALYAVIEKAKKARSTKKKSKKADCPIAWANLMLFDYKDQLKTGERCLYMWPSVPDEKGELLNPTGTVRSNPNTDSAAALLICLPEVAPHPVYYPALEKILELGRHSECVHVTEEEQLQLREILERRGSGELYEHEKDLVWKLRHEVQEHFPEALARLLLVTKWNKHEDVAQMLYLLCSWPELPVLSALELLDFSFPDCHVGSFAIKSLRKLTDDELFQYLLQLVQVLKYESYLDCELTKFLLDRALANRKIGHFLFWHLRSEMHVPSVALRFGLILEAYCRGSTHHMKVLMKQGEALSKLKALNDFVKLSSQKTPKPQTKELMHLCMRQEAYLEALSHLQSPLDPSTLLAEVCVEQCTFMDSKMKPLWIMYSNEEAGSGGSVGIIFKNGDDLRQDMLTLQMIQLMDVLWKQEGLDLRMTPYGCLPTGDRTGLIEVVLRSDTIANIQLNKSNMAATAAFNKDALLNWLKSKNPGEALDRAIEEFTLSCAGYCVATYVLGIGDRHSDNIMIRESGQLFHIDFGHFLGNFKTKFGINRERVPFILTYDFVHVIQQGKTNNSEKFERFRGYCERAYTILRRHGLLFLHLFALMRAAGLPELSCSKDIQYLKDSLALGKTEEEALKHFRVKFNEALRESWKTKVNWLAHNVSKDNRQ

Neutrophil = test: Inhibition of fMLP-stimulated superoxide production in TNF alpha-primed human neutrophils by spectrophotometry; type: functional, cell-based
Outline: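 Human neutrophils were primed with TNFα and stimulated with fMLP, and cellular superoxide production was monitored. Inhibition values are quoted in nM.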

Hepatocyte = test: Clearance in rat hepatocyte assessed per mg of protein at 2 uM; type: ADME, cell-based, Liver; details: hepatocytes
[4] = target: Phosphatidylinositol 4,5-bisphosphate 3-kinase catalytic subunit alpha isoform (Homo sapiens, UniProt P42336); test: Inhibition of PI3K alpha
[5] = Clearance in human microsomes assessed per mg of protein at 0.5 uM; type: ADME, Microsome
[6] = target: Phosphatidylinositol 4,5-bisphosphate 3-kinase catalytic subunit beta isoform (Homo sapiens, UniProt P42338); test: Inhibition of PI3K beta
[7] = AUC in Han-Wistar rat at 3 mg/kg, po; type: ADME, organism-based; design: dose 3 mg/kg, route oral; details: plasma
Outline: (§1)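 Male-or-unspecified Han–Wistar rats were given a single oral dose of 3 mg/kg. Plasma Cmax is reported in ng/mL and AUC in ng h/mL.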

[8] = Oral bioavailability in Han-Wistar rat at 3 mg/kg; type: ADME, organism-based; details: in vivo
[9] = Cmax in Han-Wistar rat at 3 mg/kg, po; type: ADME, organism-based; design: dose 3 mg/kg, route oral; details: in vivo; outline: as §1
Homo sapiens = species on record: Homo sapiens; test: Selectivity for human PI3K gamma over human PI3K delta

Sequence of Phosphatidylinositol 4,5-bisphosphate 3-kinase catalytic subunit alpha isoform (P42336 whole entry, canonical isoform): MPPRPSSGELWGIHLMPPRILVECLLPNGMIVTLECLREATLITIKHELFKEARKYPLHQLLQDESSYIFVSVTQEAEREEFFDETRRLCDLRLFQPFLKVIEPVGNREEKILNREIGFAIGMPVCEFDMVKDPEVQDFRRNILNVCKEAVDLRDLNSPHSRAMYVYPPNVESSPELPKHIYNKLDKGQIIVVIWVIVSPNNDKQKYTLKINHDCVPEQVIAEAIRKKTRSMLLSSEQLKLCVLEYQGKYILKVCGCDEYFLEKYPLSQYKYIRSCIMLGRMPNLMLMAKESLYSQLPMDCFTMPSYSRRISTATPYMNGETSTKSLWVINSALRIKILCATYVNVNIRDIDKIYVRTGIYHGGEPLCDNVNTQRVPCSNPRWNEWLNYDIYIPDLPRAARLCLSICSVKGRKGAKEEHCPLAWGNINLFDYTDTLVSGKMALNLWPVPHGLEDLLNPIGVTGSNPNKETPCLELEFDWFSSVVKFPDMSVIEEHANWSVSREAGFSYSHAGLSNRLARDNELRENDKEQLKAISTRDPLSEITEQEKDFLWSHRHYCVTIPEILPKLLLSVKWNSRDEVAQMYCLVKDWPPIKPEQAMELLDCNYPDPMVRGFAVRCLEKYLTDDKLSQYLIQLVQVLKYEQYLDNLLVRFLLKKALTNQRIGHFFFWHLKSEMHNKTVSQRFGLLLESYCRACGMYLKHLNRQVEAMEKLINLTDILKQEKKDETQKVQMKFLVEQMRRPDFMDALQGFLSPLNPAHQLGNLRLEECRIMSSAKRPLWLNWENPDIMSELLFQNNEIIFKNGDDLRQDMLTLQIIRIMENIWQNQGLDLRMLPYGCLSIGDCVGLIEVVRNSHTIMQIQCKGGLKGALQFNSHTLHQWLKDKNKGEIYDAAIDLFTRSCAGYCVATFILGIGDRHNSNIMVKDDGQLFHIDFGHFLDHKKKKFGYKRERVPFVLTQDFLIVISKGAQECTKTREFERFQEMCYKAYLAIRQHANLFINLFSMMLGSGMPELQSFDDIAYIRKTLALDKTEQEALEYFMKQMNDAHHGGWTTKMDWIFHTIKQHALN
Sequence of Phosphatidylinositol 4,5-bisphosphate 3-kinase catalytic subunit beta isoform (P42338 whole entry, canonical isoform): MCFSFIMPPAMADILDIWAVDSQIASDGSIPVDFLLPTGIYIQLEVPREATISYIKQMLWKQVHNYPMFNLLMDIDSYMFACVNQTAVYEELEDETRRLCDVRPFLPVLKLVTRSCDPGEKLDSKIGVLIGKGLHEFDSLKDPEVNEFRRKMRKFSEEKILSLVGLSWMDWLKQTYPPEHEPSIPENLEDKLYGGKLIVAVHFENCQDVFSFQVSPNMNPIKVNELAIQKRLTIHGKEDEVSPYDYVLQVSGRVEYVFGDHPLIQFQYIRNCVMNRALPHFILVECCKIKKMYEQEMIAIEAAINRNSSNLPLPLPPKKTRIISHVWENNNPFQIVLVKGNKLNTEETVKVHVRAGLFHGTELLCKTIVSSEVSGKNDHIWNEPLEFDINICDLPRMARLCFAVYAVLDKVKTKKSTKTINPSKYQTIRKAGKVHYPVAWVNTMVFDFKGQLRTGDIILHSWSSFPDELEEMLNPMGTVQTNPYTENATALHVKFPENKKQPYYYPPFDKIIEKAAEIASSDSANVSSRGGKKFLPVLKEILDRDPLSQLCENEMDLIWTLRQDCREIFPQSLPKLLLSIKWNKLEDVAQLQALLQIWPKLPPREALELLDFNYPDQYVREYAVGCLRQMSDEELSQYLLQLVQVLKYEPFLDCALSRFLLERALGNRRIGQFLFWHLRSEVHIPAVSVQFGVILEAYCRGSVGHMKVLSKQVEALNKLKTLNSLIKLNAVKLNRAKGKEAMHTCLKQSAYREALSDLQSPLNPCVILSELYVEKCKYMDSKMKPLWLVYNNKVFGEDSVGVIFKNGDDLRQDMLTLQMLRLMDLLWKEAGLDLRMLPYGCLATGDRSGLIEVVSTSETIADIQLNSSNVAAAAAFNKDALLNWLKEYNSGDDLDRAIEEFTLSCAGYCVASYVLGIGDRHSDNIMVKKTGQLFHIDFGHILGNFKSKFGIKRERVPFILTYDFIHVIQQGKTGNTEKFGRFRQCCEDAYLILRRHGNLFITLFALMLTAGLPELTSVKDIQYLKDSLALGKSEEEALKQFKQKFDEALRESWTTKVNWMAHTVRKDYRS
Sequence of Phosphatidylinositol 4,5-bisphosphate 3-kinase catalytic subunit gamma isoform (P48736 whole entry, canonical isoform): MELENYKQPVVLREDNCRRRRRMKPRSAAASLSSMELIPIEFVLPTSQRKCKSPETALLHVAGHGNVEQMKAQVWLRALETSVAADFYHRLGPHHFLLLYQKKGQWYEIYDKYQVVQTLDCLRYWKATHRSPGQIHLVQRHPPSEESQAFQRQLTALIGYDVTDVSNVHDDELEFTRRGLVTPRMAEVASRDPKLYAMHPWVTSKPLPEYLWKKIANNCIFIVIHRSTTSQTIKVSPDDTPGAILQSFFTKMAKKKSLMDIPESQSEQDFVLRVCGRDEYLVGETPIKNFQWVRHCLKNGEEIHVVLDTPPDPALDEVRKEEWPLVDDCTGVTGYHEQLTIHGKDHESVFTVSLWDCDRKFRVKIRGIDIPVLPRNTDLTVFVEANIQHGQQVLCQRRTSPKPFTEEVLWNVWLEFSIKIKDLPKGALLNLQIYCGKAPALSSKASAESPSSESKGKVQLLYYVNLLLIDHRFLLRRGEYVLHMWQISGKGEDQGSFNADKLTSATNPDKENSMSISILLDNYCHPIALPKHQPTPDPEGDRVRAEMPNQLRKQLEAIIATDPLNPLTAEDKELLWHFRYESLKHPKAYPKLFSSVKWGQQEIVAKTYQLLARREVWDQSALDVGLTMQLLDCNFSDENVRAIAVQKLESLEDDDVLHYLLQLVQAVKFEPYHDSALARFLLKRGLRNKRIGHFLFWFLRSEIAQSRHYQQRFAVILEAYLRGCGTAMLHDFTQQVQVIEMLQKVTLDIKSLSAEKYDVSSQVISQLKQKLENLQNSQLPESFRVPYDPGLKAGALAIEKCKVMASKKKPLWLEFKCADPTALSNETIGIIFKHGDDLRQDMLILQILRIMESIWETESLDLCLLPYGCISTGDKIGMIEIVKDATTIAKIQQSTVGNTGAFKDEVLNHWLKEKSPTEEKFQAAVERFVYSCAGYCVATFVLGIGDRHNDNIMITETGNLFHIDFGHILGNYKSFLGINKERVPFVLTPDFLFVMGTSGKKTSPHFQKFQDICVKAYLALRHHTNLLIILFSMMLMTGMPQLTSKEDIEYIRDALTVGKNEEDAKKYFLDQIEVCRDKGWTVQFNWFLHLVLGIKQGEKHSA

Row | Compound | IC50 [2] [nM] | IC50 [3] [nM] | IC50 [4] [nM] | IC50 [6] [nM] | other results
1 | Cn1cc(-c2ccc3c(c2)N(c2nc4c(s2)C(=O)CC(C)(C)C4)CCO3)cn1 | 52 | 49 | 294 | 336 | microsomal CLint at 0.5 µM [1]: 39 µL/min/mg; IC50 (Neutrophil): 44 nM; CL (Hepatocyte): 8 µL/min/mg; microsomal CLint at 0.5 µM [5]: 36 µL/min/mg
2 | CC(=O)c1ccc2c(c1)N(c1nc3c(s1)C(=O)NC(C)(C)C3)CCO2 | 318 | 366 |  | 1450 | 
3 | CC1(C)CC(=O)c2sc(N3CCOc4ccc(-c5cn[nH]c5)cc43)nc2C1 | 77 | 17 | 188 | 298 | 
4 | Cc1cccc2c1OCCN2c1nc2c(s1)C(=O)NC(C)(C)C2 |  | 15300 |  |  | 
5 | CC1(C)CC(=O)c2sc(N3CCOc4ncccc43)nc2C1 | 6650 | 5730 | 11300 | 5310 | 
6 | Cc1ccc2c(c1)OCCN2c1nc2c(s1)C(=O)NC(C)(C)C2 | 531 | 605 |  | 1620 | 
7 | CC1(C)CC(=O)c2sc(N3CCOc4ccc(-c5ccccc5)cc43)nc2C1 | 854 | 80 | 2670 | 7990 | clearance ([1]; microsomes, 0.5 µM): 15 µL/min/mg; IC50 (Neutrophil): 267 nM; clearance ([5]; 0.5 µM): 18 µL/min/mg
8 | CC1(C)CC(=O)c2sc(N3CCOc4ccc(-c5ccncc5)cc43)nc2C1 | 159 | 94 | 825 | 1050 | 
9 | Cc1ccc(-c2ccc3c(c2)N(c2nc4c(s2)C(=O)CC(C)(C)C4)CCO3)cn1 | 73 | 26 | 164 | 308 | microsomal CLint at 0.5 µM [1]: 25 µL/min/mg; microsomal CLint at 0.5 µM [5]: 48 µL/min/mg
10 | CC1(C)CC(=O)c2sc(N3CCOCC3)nc2C1 |  |  |  |  | microsomal CLint at 0.5 µM [1]: 6 µL/min/mg; CL (Hepatocyte): 7 µL/min/mg
11 | COc1ccc2c(c1)OCCN2c1nc2c(s1)C(=O)NC(C)(C)C2 | 440 | 230 | 1130 | 1590 | 
12 | CC1(C)Cc2nc(N3CCOc4ccc(Br)cc43)sc2C(=O)N1 | 321 | 153 | 1110 | 1620 | 
13 | CC1(C)Cc2nc(N3CCOc4ccc(C5CC5)cc43)sc2C(=O)N1 | 210 | 155 |  | 834 | 
14 | CC1(C)Cc2nc(N3CCOc4ccc(-c5cnc[nH]5)cc43)sc2C(=O)N1 | 163 | 81 | 736 | 727 | 
15 | Cn1ccnc1-c1ccc2c(c1)N(c1nc3c(s1)C(=O)NC(C)(C)C3)CCO2 | 819 | 285 | 2900 | 3520 | 
16 | Cc1ccc2c(c1)N(c1nc3c(s1)C(=O)NC(C)(C)C3)CCO2 | 617 | 357 | 1810 | 964 | 
17 | Cc1nc(-c2ccc3c(c2)N(c2nc4c(s2)C(=O)NC(C)(C)C4)CCO3)c[nH]1 | 107 | 51 | 636 | 325 | 

Row | Compound | IC50 [2] [nM] | IC50 [3] [nM] | IC50 [4] [nM] | IC50 [6] [nM] | other results
18 | CC1(C)Cc2nc(N3CCOc4cnccc43)sc2C(=O)N1 |  | > 20000 |  |  | 
19 | CC1(C)CC(=O)c2sc(N3CCOc4cc(-c5ccccc5)ccc43)nc2C1 | > 20000 | 1050 | > 20000 |  | 
20 | CC1(C)Cc2nc(N3CCOc4c(F)cccc43)sc2C(=O)N1 | 16800 | 11200 |  | 11700 | 
21 | CC1(C)Cc2nc(N3CCOc4cc(F)ccc43)sc2C(=O)N1 | 357 | 783 |  | 1240 | 
22 | CC1(C)CC(=O)c2sc(N3CCOc4cc(Br)ccc43)nc2C1 | 3130 | 549 | 2850 | 5340 | 
23 | CN(C)Cc1ccc2c(c1)N(c1nc3c(s1)C(=O)NC(C)(C)C3)CCO2 | > 20000 | 7570 | > 20000 | 10300 | 
24 | CC1(C)CC(=O)c2sc(N3CCOc4ccc(-c5cccnc5)cc43)nc2C1 | 113 | 20 | 172 | 376 | 
25 | CC1(C)Cc2nc(N3CCOc4ccc(-c5ccn[nH]5)cc43)sc2C(=O)N1 | 145 | 90 | 917 | 1470 | 
26 | Cc1ccc(-c2ccc3c(c2)N(c2nc4c(s2)C(=O)NC(C)(C)C4)CCO3)nn1 |  |  |  |  | AUC [7]: 2470 ng·h/mL; bioavailability [8]: 66%; Cmax [9]: 185 ng/mL
27 | CC1(C)CC(=O)c2sc(N3CCOc4ccc(-c5ccccn5)cc43)nc2C1 | 258 | 74 | 677 | 2000 | 
28 | CC1(C)Cc2nc(N3CCOc4ccc(-c5ccccc5)cc43)sc2C(=O)N1 | 80 | 50 |  | 3660 | microsomal CLint at 0.5 µM [1]: 39 µL/min/mg; IC50 (Neutrophil): 573 nM; microsomal CLint at 0.5 µM [5]: 21 µL/min/mg
29 | CC1(C)Cc2nc(N3CCOCC3)sc2C(=O)N1 | 5280 | 722 | 2370 | 450 | IC50 (Neutrophil): 2960 nM; CL (Hepatocyte): 1 µL/min/mg; microsomal CLint at 0.5 µM [5]: 1 µL/min/mg
30 | CC1(C)CC(=O)c2sc(N3CCOc4ccccc43)nc2C1 | 829 | 614 | 676 | 511 | microsomal CLint at 0.5 µM [1]: 220 µL/min/mg; fold change (FC) (Homo sapiens): 2; IC50 (Neutrophil): 759 nM; CL (Hepatocyte): 162 µL/min/mg; microsomal CLint at 0.5 µM [5]: 47 µL/min/mg
31 | CC1(C)Cc2nc(N3CCOc4ccccc43)sc2C(=O)N1 | 959 | 1630 |  | 1230 | fold change (FC) (Homo sapiens): 2
32 | CC1(C)CC(=O)c2sc(N3CCOc4ccc(Br)cc43)nc2C1 | 829 | 249 | 1970 | 1920 | 
33 | CC1(C)Cc2nc(N3CCOc4ccc(-c5ncccn5)cc43)sc2C(=O)N1 | 189 | 123 | 791 | 623 | 

From ChEMBL document CHEMBL1155924, “Achieving multi-isoform PI3K inhibition in a series of substituted 3,4-dihydro-2H-benzo[1,4]oxazines” (Bioorg Med Chem Lett, 2008)
